Test results: ChEMBL document CHEMBL1137337, “Design, synthesis, and biological evaluation of new cyclic melanotropin peptide analogues selective for the human melanocortin-4 receptor” (J Med Chem, 2006)
Calls of active or inactive are those of the source. The calls are words filed in the database; no cut-off is given here.

What was measured:
Melanocortin receptor 5 [1] = biological target: T1, Melanocortin receptor 5 (Homo sapiens, UniProt P33032); experiment: Displacement of [125I]NDP-alphaMSH from human MC5 receptor expressed in HEK293 cells relative to MT2; format: cell-based
T1 sequence (P33032 whole entry): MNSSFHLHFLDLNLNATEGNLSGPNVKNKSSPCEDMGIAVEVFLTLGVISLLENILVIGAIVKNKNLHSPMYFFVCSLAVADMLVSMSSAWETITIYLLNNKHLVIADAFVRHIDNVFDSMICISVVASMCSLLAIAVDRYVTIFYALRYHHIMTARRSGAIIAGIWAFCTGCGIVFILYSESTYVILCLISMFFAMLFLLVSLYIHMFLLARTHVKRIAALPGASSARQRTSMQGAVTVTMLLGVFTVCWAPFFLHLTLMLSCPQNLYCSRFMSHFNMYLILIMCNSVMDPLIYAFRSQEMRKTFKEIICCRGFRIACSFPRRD
Summary of the method: (§1)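 Binding efficiency was measured in the whole-cell [¹²⁵I]NDP-α-MSH competition assay on receptor-transfected HEK293 cells (30 min, 37 °C). It is expressed as the peptide's maximal percentage specific binding relative to MTII agonist binding, with peptides tested at 10⁻¹⁰ to 10⁻⁵ M.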

Melanocortin receptor 3 [2] = biological target: T2, Melanocortin receptor 3 (Homo sapiens, UniProt P41968); experiment: Displacement of [125I]NDP-alphaMSH from human MC3 receptor expressed in HEK293 cells; format: cell-based
T2 sequence (P41968 whole entry): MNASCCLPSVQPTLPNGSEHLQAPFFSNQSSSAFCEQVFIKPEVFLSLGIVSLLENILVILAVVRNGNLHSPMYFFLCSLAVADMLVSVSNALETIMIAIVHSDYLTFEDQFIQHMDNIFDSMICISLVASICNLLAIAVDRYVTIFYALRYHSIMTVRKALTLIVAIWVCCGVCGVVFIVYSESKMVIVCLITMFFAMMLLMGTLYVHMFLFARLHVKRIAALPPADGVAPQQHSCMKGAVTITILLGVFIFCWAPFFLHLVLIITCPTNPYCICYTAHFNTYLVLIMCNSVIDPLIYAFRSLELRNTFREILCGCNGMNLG
Summary of the method: (§2)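 Whole-cell competition used transfected HEK293 cells seeded 48 h ahead at 100 000 cells/well. Binding buffer was MEM with 25 mM HEPES pH 7.4, 0.2% BSA, 1 mM 1,10-phenanthroline, leupeptin and bacitracin. Radioactivity was gamma-counted, and IC50 was obtained by nonlinear least-squares fit.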

Melanocortin receptor 3 [3] = biological target: T2, Melanocortin receptor 3; experiment: Activity at hMC3R transfected in HEK293 cells assessed as intracellular cAMP accumulation; format: functional, cell-based
Summary of the method: (§3)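 HEK293 cells stably carrying the human MC receptor were seeded 48 h ahead at 50 000 cells/well. They were preincubated 1 min at 37 °C in EBSS with IBMX, then exposed to peptide at 10⁻¹⁰ to 10⁻⁵ M for 3 min at 37 °C. Ice-cold Tris/EDTA stopped the reaction, and lysates were boiled 15 min. Total cAMP was measured by competitive binding kit, and EC50 was obtained by nonlinear least-squares fit.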

[4] = biological target: T3, Melanocyte-stimulating hormone receptor (Homo sapiens, UniProt Q01726); experiment: Displacement of [125I]NDP-alphaMSH from human MC1 receptor expressed in HEK293 cells; format: cell-based; summary of the method: as §2
Melanocortin receptor 3 [5] = biological target: T2, Melanocortin receptor 3; experiment: Activity at hMC3R transfected in HEK293 cells assessed as intracellular cAMP accumulation relative to MT2; format: functional, cell-based; parameters: concentration or dose not given beside the values
Melanocortin receptor 3 [6] = biological target: T2, Melanocortin receptor 3; experiment: Displacement of [125I]NDP-alphaMSH from human MC3 receptor expressed in HEK293 cells relative to MT2; format: cell-based; summary of the method: as §1
Melanocortin receptor 4 [7] = biological target: T4, Melanocortin receptor 4 (Homo sapiens, UniProt P32245); experiment: Displacement of [125I]NDP-alphaMSH from human MC4 receptor expressed in HEK293 cells relative to MT2; format: cell-based; summary of the method: as §1
T4 sequence (P32245 whole entry): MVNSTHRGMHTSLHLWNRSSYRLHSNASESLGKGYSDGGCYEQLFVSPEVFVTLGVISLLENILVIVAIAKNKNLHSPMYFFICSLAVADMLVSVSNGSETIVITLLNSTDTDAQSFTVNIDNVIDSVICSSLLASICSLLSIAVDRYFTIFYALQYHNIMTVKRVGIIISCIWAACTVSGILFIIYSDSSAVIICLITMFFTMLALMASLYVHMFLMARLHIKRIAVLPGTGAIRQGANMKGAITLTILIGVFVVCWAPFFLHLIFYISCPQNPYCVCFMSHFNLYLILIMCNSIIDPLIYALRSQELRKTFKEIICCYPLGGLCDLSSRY

Melanocortin receptor 4 [8] = biological target: T4, Melanocortin receptor 4; experiment: Activity at hMC4R transfected in HEK293 cells assessed as intracellular cAMP accumulation relative to MT2; format: functional, cell-based; parameters: concentration or dose not given beside the values
Melanocortin receptor 5 [9] = biological target: T1, Melanocortin receptor 5; experiment: Activity at hMC5R transfected in HEK293 cells assessed as intracellular cAMP accumulation relative to MT2; format: functional, cell-based
Melanocortin receptor 5 [10] = biological target: T1, Melanocortin receptor 5; experiment: Activity at hMC5R transfected in HEK293 cells assessed as intracellular cAMP accumulation; format: functional, cell-based; summary of the method: as §3
[11] = biological target: T3, Melanocyte-stimulating hormone receptor; experiment: Displacement of [125I]NDP-alphaMSH from human MC1 receptor expressed in HEK293 cells relative to MT2; format: cell-based; summary of the method: as §1
Target sequence in this assay (Q01726 whole entry, looked up): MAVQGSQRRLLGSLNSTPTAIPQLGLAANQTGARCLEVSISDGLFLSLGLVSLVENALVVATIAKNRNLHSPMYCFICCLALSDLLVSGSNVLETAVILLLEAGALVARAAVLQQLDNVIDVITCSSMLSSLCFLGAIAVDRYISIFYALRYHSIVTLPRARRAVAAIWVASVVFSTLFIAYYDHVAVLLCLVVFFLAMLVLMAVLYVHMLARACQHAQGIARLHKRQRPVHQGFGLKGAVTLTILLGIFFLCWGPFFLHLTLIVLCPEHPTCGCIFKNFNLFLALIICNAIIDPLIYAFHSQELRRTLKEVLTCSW

Melanocortin receptor 5 [12] = biological target: T1, Melanocortin receptor 5; experiment: Displacement of [125I]NDP-alphaMSH from human MC5 receptor expressed in HEK293 cells; format: cell-based; summary of the method: as §2
[13] = biological target: T3, Melanocyte-stimulating hormone receptor; experiment: Activity at hMC1R transfected in HEK293 cells assessed as intracellular cAMP accumulation relative to MT2; format: functional, cell-based; parameters: concentration or dose not given beside the values
Target sequence in this assay (Q01726 whole entry, looked up): as above

Melanocortin receptor 4 [14] = biological target: T4, Melanocortin receptor 4; experiment: Activity at hMC4R transfected in HEK293 cells assessed as intracellular cAMP accumulation; format: functional, cell-based; summary of the method: as §3
Melanocortin receptor 4 [15] = biological target: T4, Melanocortin receptor 4; experiment: Displacement of [125I]NDP-alphaMSH from human MC4 receptor expressed in HEK293 cells; format: cell-based; summary of the method: as §2

With `CC(=O)N[C@H]1CCC(=O)NCCC[C@@H](C(=O)N[C@@H](Cc2c[nH]c3ccccc23)C(N)=O)N(CCCCN=C(N)N)C(=O)[C@@H](Cc2ccccc2)NC(=O)[C@H](Cc2c[nH]cn2)NC1=O` the Activity (Melanocortin receptor 5 [1]) was 0%, the IC50 (Melanocortin receptor 3 [2]) was over 1 µM and the Activity (Melanocortin receptor 3 [3]) was “inactive”. It also gave an IC50 [4] of 0.75 µM, an Activity (Melanocortin receptor 3 [5]) of 0% and an Activity (Melanocortin receptor 3 [6]) of 50%. For the same compound, the Activity (Melanocortin receptor 4 [7]) was 50%, the Activity (Melanocortin receptor 4 [8]) was under 10% and the Activity (Melanocortin receptor 5 [9]) was 0%. The Activity (Melanocortin receptor 5 [10]) was “inactive”, the Activity [11] was under 10% and the Activity (Melanocortin receptor 5 [12]) was “inactive”. It also gave an Activity [13] of 0%, an EC50 (Melanocortin receptor 4 [14]) of over 1 µM and an IC50 (Melanocortin receptor 4 [15]) of 0.101 µM.
`CC(=O)N[C@H]1CSSC[C@@H](C(=O)N(CCCCN=C(N)N)C(Cc2c[nH]c3ccccc23)C(N)=O)NC(=O)[C@@H](Cc2ccc3ccccc3c2)NC(=O)[C@H](Cc2c[nH]cn2)NC1=O` (stereo in doubt) was tested, and the Activity (Melanocortin receptor 5 [1]) was under 10%, the Activity (Melanocortin receptor 3 [2]) was “inactive” and the Activity (Melanocortin receptor 3 [3]) was “inactive”. The IC50 [4] was over 1 µM, the Activity (Melanocortin receptor 3 [5]) was 0% and the Activity (Melanocortin receptor 3 [6]) was 0%. The Activity (Melanocortin receptor 4 [7]) was 0%, the Activity (Melanocortin receptor 4 [8]) was 0% and the Activity (Melanocortin receptor 5 [9]) was 0%. For the same compound, the Activity (Melanocortin receptor 5 [10]) was “inactive”, the Activity [11] was under 10% and the IC50 (Melanocortin receptor 5 [12]) was 0.209 µM. For the same compound, the Activity [13] was 0%, the Activity (Melanocortin receptor 4 [14]) was “inactive” and the Activity (Melanocortin receptor 4 [15]) was “inactive”.
With `CC(=O)N[C@H]1CSSC[C@@H](C(=O)N(CCCCN=C(N)N)[C@H](Cc2c[nH]c3ccccc23)C(N)=O)NC(=O)[C@@H](Cc2ccccc2)NC(=O)[C@H](Cc2c[nH]cn2)NC1=O` the Activity (Melanocortin receptor 5 [1]) was 0%, the Activity (Melanocortin receptor 3 [3]) was “inactive” and the Activity [4] was “inactive”. It also gave an Activity (Melanocortin receptor 3 [5]) of 0%, an Activity (Melanocortin receptor 3 [6]) of under 10% and an Activity (Melanocortin receptor 4 [7]) of 50%. The Activity (Melanocortin receptor 4 [8]) was 19%, the Activity (Melanocortin receptor 5 [9]) was 0% and the Activity (Melanocortin receptor 5 [10]) was “inactive”. For the same compound, the Activity [11] was 0%, the Activity (Melanocortin receptor 5 [12]) was “inactive” and the Activity [13] was 0%.
With `CC(=O)N[C@H]1CCC(=O)NCCC(C(=O)N[C@@H](Cc2c[nH]c3ccccc23)C(N)=O)N(CCCCN=C(N)N)C(=O)[C@@H](Cc2ccccc2)NC(=O)[C@H](Cc2c[nH]cn2)NC1=O` (stereo not given in full) the Activity (Melanocortin receptor 5 [1]) was 0%, the Activity (Melanocortin receptor 3 [3]) was “inactive” and the Activity (Melanocortin receptor 3 [5]) was 0%. For the same compound, the Activity (Melanocortin receptor 3 [6]) was 50%, the Activity (Melanocortin receptor 4 [7]) was 0% and the Activity (Melanocortin receptor 4 [8]) was 0%. For the same compound, the Activity (Melanocortin receptor 5 [9]) was 0%, the Activity (Melanocortin receptor 5 [10]) was “inactive” and the Activity [11] was under 10%. The Activity (Melanocortin receptor 5 [12]) was “inactive”, the Activity [13] was 0% and the Activity (Melanocortin receptor 4 [14]) was “inactive”. For the same compound, the Activity (Melanocortin receptor 4 [15]) was “inactive”.
In the case of `CC(=O)N[C@H]1CSSC[C@@H](C(=O)N(CCCCN=C(N)N)[C@@H](Cc2c[nH]c3ccccc23)C(N)=O)NC(=O)[C@@H](Cc2ccccc2)NC(=O)[C@H](Cc2c[nH]cn2)NC1=O`, the Activity (Melanocortin receptor 5 [1]) is reported as 0%, the Activity (Melanocortin receptor 3 [3]) is reported as “inactive” and the Activity (Melanocortin receptor 3 [5]) is reported as 0%. For the same compound, the Activity (Melanocortin receptor 3 [6]) was 50%, the Activity (Melanocortin receptor 4 [7]) was 50% and the Activity (Melanocortin receptor 4 [8]) was 18%. For the same compound, the Activity (Melanocortin receptor 5 [9]) was 0%, the Activity (Melanocortin receptor 5 [10]) was “inactive” and the Activity [11] was under 10%. For the same compound, the Activity (Melanocortin receptor 5 [12]) was “inactive” and the Activity [13] was 0%.
In the case of `CC(=O)N[C@H]1CSSC[C@@H](C(=O)N[C@@H](Cc2c[nH]c3ccccc23)C(N)=O)N(CCCCN=C(N)N)C(=O)[C@@H](Cc2ccccc2)NC(=O)[C@H](Cc2c[nH]cn2)NC1=O`, the Activity (Melanocortin receptor 5 [1]) is reported as 0%, the Activity (Melanocortin receptor 3 [2]) is reported as “inactive” and the Activity (Melanocortin receptor 3 [3]) is reported as “inactive”. The Activity [4] was “inactive”, the Activity (Melanocortin receptor 3 [5]) was 0% and the Activity (Melanocortin receptor 3 [6]) was 0%. It also gave an Activity (Melanocortin receptor 4 [7]) of 50%, an Activity (Melanocortin receptor 4 [8]) of 0% and an Activity (Melanocortin receptor 5 [9]) of 0%. For the same compound, the Activity (Melanocortin receptor 5 [10]) was “inactive”, the Activity [11] was 0% and the Activity (Melanocortin receptor 5 [12]) was “inactive”. The Activity [13] was 0% and the Activity (Melanocortin receptor 4 [14]) was “inactive”.
`CC(=O)N[C@H]1CSSC[C@@H](C(=O)N[C@@H](Cc2c[nH]c3ccccc23)C(N)=O)N(CCCCN=C(N)N)C(=O)[C@@H](Cc2ccccc2)NC(=O)[C@H](Cc2cnc[nH]2)NC1=O` showed an IC50 (Melanocortin receptor 4 [15]) of 0.0018 µM.
`CC(=O)N[C@H]1CCC(=O)NCC[C@@H](C(=O)N[C@@H](Cc2c[nH]c3ccccc23)C(N)=O)N(CCCCN=C(N)N)C(=O)[C@@H](Cc2ccccc2)NC(=O)[C@H](Cc2cnc[nH]2)NC1=O` was tested, and the IC50 (Melanocortin receptor 3 [2]) was over 1 µM and the IC50 [4] was over 1 µM.
`CC(=O)N[C@H]1CSSC[C@@H](C(=O)N(CCCCN=C(N)N)[C@H](Cc2c[nH]c3ccccc23)C(N)=O)NC(=O)[C@@H](Cc2ccccc2)NC(=O)[C@H](Cc2cnc[nH]2)NC1=O` showed an IC50 (Melanocortin receptor 3 [2]) of over 1 µM, an EC50 (Melanocortin receptor 4 [14]) of over 1 µM and an IC50 (Melanocortin receptor 4 [15]) of 0.0007 µM.
`CC(=O)N[C@H]1CCC(=O)NCCC[C@@H](C(=O)N[C@@H](Cc2c[nH]c3ccccc23)C(N)=O)N(CCCCN=C(N)N)C(=O)[C@@H](Cc2ccc3ccccc3c2)NC(=O)[C@H](Cc2c[nH]cn2)NC1=O` was tested, and the Activity (Melanocortin receptor 5 [1]) was 0%, the IC50 (Melanocortin receptor 3 [2]) was over 1 µM and the Activity (Melanocortin receptor 3 [3]) was “inactive”. It also gave an IC50 [4] of over 10 µM, an Activity (Melanocortin receptor 3 [5]) of 0% and an Activity (Melanocortin receptor 3 [6]) of 50%. The Activity (Melanocortin receptor 4 [7]) was 0%, the Activity (Melanocortin receptor 4 [8]) was 0% and the Activity (Melanocortin receptor 5 [9]) was 0%. The Activity (Melanocortin receptor 5 [10]) was “inactive”, the Activity [11] was under 10% and the Activity (Melanocortin receptor 5 [12]) was “inactive”. For the same compound, the Activity [13] was 0%, the Activity (Melanocortin receptor 4 [14]) was “inactive” and the Activity (Melanocortin receptor 4 [15]) was “inactive”.
With `CC(=O)N[C@H]1CSSC[C@@H](C(=O)N(CCCCN=C(N)N)[C@@H](Cc2c[nH]c3ccccc23)C(N)=O)NC(=O)[C@@H](Cc2ccccc2)NC(=O)[C@H](Cc2cnc[nH]2)NC1=O` the IC50 (Melanocortin receptor 3 [2]) was over 1 µM, the IC50 [4] was over 1 µM and the EC50 (Melanocortin receptor 4 [14]) was over 1 µM. For the same compound, the IC50 (Melanocortin receptor 4 [15]) was 0.0041 µM.
`CC(=O)N[C@H]1CSSC[C@H](C(=O)N[C@@H](Cc2c[nH]c3ccccc23)C(N)=O)N(CCCCN=C(N)N)C(=O)[C@@H](Cc2ccccc2)NC(=O)[C@H](Cc2c[nH]cn2)NC1=O` was tested, and the Activity (Melanocortin receptor 5 [1]) was 0%, the Activity (Melanocortin receptor 3 [2]) was “inactive” and the Activity (Melanocortin receptor 3 [3]) was “inactive”. The IC50 [4] was 1 µM, the Activity (Melanocortin receptor 3 [5]) was 0% and the Activity (Melanocortin receptor 3 [6]) was 0%. For the same compound, the Activity (Melanocortin receptor 4 [7]) was 0%, the Activity (Melanocortin receptor 4 [8]) was 0% and the Activity (Melanocortin receptor 5 [9]) was 0%. For the same compound, the Activity (Melanocortin receptor 5 [10]) was “inactive”, the Activity [11] was under 10% and the Activity (Melanocortin receptor 5 [12]) was “inactive”. The Activity [13] was 0%, the Activity (Melanocortin receptor 4 [14]) was “inactive” and the Activity (Melanocortin receptor 4 [15]) was “inactive”.
